# PGC1a acetyl inh: inhibitors of PGC1a acetylation signal, primary screen, cell-based, U2OS, AlphaScreen, inhibitor mode; AlphaScreen anti-acetyl-lysine; with virally co-expressed GCN5 acetyltransferase; inhibition, % at 15.6 µM; 350,000 compounds, 0.17% hits; AID 651687, 2012;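 active = every replicate shows inhibition of at least 40%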;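 also: 0% = neutral control wells and 100% = positive control wells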
# MITF act: activators of MITF-driven TRPM1 promoter reporter, primary screen, cell-based, SK-MEL-5, luciferase, single point | SK-MEL-5 TRPM1-promoter luciferase, 24 h; % of positive control, neutral wells = 0 | 300,000 compounds, 0.75% hits | activation, % at 12.5 µM;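 active = mean activation of at least 80% with every replicate also reaching 80%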;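 also: 0% = neutral control wells and 100% = parthenolide positive control wells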
# Cneo AK release: Cryptococcus neoformans cell lysis inducers, primary screen, AK release luminescence, single concentration | lysis activity, % at 15 µM | 360,000 compounds, 0.2% hits | C. neoformans lysis, adenylate kinase release luminescence, 4 h; normalised: neutral wells 0, clomiphene wells 100 | AID 651654, 2012;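 active = mean lysis activity across replicates of at least 80%, whatever share of replicates individually reach that level; inactive = mean lysis activity below 80%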
#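 Material: C. neoformans cells | Amount: Yeast cell density of 5 × 10^6 cells/mL | Medium: Fresh YPD growth medium | Dosing: Single dose | Times: Static 4 h at 37 °C with compound, 1 h detection | Detection: AK luminescence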
# Wnt act: Wnt/beta-catenin pathway activators, primary screen, cell-based, plate reader, single point; Wnt/beta-catenin reporter cell assay, activator; activation, % at 9.35 µM; 300,000 compounds, 1.2% hits; AID 743398, 2014; in the data active = activation above about 30%, passing the limit was not always enough;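 also: 0% = neutral control wells and 100% = positive control wells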
# The depositor's hits bear a star; ? = inconclusive; · = not tested or not shown. Compounds with a hit are over-represented: about 1.5% of the library has one in this group of screens.
SMILES,PGC1a acetyl inh,MITF act,Cneo AK release,Wnt act
CCOc1ccccc1NC(=O)NNC(=O)c1ccc2ccccc2c1,·,1.5,0.6,-1.5
O=c1c2ccccc2oc2cc(-c3ccc4cc[nH]c4c3)ccc12,·,129.2*,-0.9,37.6*
Cc1ccc(CNC(=O)c2ccc(Cn3cc(-c4ccc(C)cc4)nc3-c3ccncc3)cc2)cc1,·,·,-0.5,47.0*
O=C(OCC(=O)N1CCCc2ccccc21)c1ccccc1[N+](=O)[O-],5.3,83.6*,2.8,-2.3
C[C@H]1CN([C@@H](C)CO)C(=O)c2cc(C#CC3(O)CCCC3)cnc2O[C@@H]1CN(C)C(=O)C1CCC1,-0.9,·,-0.1,·
Fc1ccc(N2CCN(c3cnc4ccccc4n3)CC2)cc1,·,60.7,-0.9,42.2*
CC(C)(C)/C(O)=C/c1nc2ccccc2oc1=O,9.0,10.8,·,1.9
CCCN1CCC(=O)N([C@H](CSc2ccc(C)cc2)CC(C)C)CC1,-8.6,98.4*,0.2,29.6
COc1cccc(CNc2ccc(F)c(Cl)c2)c1O,-9.4,87.7*,5.3,·
CO[C@H]1CN(C)C(=O)c2ccc(NC(=O)C3CC3)cc2OC[C@@H](C)N(CC2CCOCC2)C[C@@H]1C,0.0,·,·,·
COc1ccc2c3c(n(C)c2c1)[C@@H](CO)NCC31CCN(C(C)=O)CC1,0.6,·,·,·
C[C@@H]1CN([C@@H](C)CO)C(=O)Cc2cc(NS(=O)(=O)c3ccccc3)ccc2O[C@@H]1CN(C)Cc1ccc(Cl)c(Cl)c1,-10.8,·,84.5*,·
Cc1sc2nc3ccc(N4CCCCC4)nn3c(=O)c2c1C,10.9,121.0*,-12.2,-1.6
CCN1C(=S)SC(=O)C1=C1C=C(C)N(Cc2ccco2)C(C)=C1,1.2,56.8,-4.6,18.6
COC(=O)N/N=C\C=C\c1ccc2c(c1)OCO2,14.2,32.1,-11.4,·
C=CCn1c(SCC(=O)Nc2ccc3c(c2)OCO3)nnc1-c1ccccc1,1.5,0.4,-0.6,0.4
CC(=O)Nc1ccc(-c2cc(N)n(-c3ccccc3)n2)cc1,1.8,48.1,0.2,44.4*
COc1ccccc1-c1ccc([C@H]2[C@@H](CO)N3CCCCN(C(=O)NC4CCCC4)C[C@H]23)cc1,-16.6,·,-6.6,·
CN1C(=O)S/C(=C/c2ccc(OCc3cccc(C(=O)O)c3)cc2)C1=O,20.8,-18.1,1.7,44.7*
COc1cc(/C=N/N=C(N)N)ccc1OCc1ccc(Cl)cc1,·,-88.0,1.4,1.1
O=C(COc1ccc(Br)cc1Cl)c1ccc[nH]1,·,101.9*,2.1,18.6
CN(C)C(=O)C[C@@H]1CC[C@H]2[C@@H](COC[C@H](O)CN2Cc2ccc(C(F)(F)F)cc2)O1,3.0,·,-1.1,·
COc1ccc(NC(=S)N2CCC(c3ccccc3)C2)cc1 (configuration not stated),·,108.1*,-5.4,?
COCCNC(=O)C[C@H]1CC[C@@H]2[C@@H](COc3ccc(NC(=O)Nc4ccccc4)cc3C(=O)N2C)O1,3.8,·,0.9,·
C[C@H]1CN([C@@H](C)CO)C(=O)Cc2cc(NS(=O)(=O)c3cn(C)cn3)ccc2O[C@@H]1CN(C)Cc1ccc(Oc2ccccc2)cc1,5.5,·,110.5*,·
SMILES,PGC1a acetyl inh,MITF act,Cneo AK release,Wnt act
O=C(/C=C/c1ccco1)NC(=S)Nc1ccccn1,-10.3,·,-1.8,42.2*
Clc1cc(Cl)c2nc(N3CCCC3)sc2c1,-20.6,28.7,-1.2,36.3*
CC1CCCN(c2ccc3nc4ccccc4c(=O)n3n2)C1 (configuration not stated),·,-15.7,·,2.7
CC(=O)N1[C@@H]2c3cccc(=O)n3C[C@@H]2[C@@H](CO)[C@@H]1C(=O)NCc1ccc(F)cc1,·,·,-0.4,·
O=C1OCc2ccc(NC(=O)c3c(F)cccc3Cl)cc21,·,12.2,1.4,1.7
O=C(Nc1ccccc1Cl)c1ccc2nccnc2c1,-3.9,103.4*,-1.3,14.4
COc1ccc(C(=O)COc2ccc(C)cc2NC(C)=O)cc1,-5.9,·,-0.8,55.9*
COC(=O)[C@@H]1[C@@H](CO)[C@@H]2Cn3c(ccc(C4=CCCCC4)c3=O)[C@@H]2N1C(=O)C1CCCC1,·,·,0.5,·
C[C@@H]1CN([C@H](C)CO)C(=O)c2cccc(N(C)C)c2O[C@@H]1CN(C)C,5.2,·,-13.2,·
C(=CCSc1ccccn1)CSc1ccccn1,·,·,·,-1.0
C=CCSc1n[nH]c(-c2ccc(OCCC)cc2)n1,-7.8,92.1*,-2.9,21.4
C[C@H]1CN([C@@H](C)CO)C(=O)c2cc(-c3cccnc3)cnc2O[C@@H]1CN(C)C(=O)c1cccc(F)c1,10.9,·,-0.2,·
C[C@H](NC(=O)C[C@@H]1C=C[C@@H](NC(=O)CN2CCOCC2)[C@H](CO)O1)c1ccccc1,-2.3,·,14.0,·
Cc1cccc(C(=O)OCC(=O)c2c(C)[nH]c3ccccc23)c1O,·,81.6*,0.9,37.1*
O=C(Nc1ccc2c(c1)CCC2)Nc1ccccc1F,11.5,107.9*,-2.8,26.5
CC(C)(C)C1CCC(=O)N(CCSc2ccccc2)CC1 (configuration not stated),·,96.4*,3.5,46.9*
CCCC(=O)Nc1ccc2c(c1)C(=O)N(C)C[C@H](OC)[C@@H](C)CN(C(=O)c1cccnc1)[C@@H](C)CO2,-2.6,·,82.4*,·
CCC(=O)n1nc(-c2ccc(Cl)cc2)nc1SC,-0.7,64.2,-0.9,39.5*
C[C@@H]1CN([C@@H](C)CO)C(=O)Cc2cc(NC(=O)NC3CCCCC3)ccc2O[C@H]1CN(C)C(=O)Nc1ccccc1,5.7,·,-7.2,·
CC(C)NC(=O)N1[C@@H](CO)[C@@H](c2ccccc2)C12CN(Cc1ccc(F)cc1)C2,-5.2,·,·,·
CCCc1nc(Nc2nc3ccccc3o2)nc(C)c1C(=O)OCC,4.2,115.7*,-0.9,·
C[C@H](CO)N1C[C@H](C)[C@H](CN(C)C(=O)NC2CCCCC2)OCCCC[C@H](C)Oc2ccc(NS(=O)(=O)c3cn(C)cn3)cc2C1=O,·,·,90.3*,·
CN1c2ccc(-c3cccc(C#N)c3)cc2[C@@H]2[C@@H](CCN2S(=O)(=O)c2ccccc2)[C@H]1CO,-2.8,·,-5.3,·
CCOC(=O)Nc1ccc2c(CN(C)Cc3ccc(F)cc3)cc(=O)oc2c1,-0.9,-3.2,2.4,-4.0
COCC#Cc1cnc2c(c1)C(=O)N([C@@H](C)CO)C[C@H](C)[C@H](CN(C)C(=O)Nc1ccc(OC)cc1)O2,2.5,·,109.0*,·
COc1ccc(NC(=O)Nc2ccc3c(c2)C(=O)N([C@@H](C)CO)C[C@H](C)[C@H](CN(C)S(=O)(=O)c2ccc(C)cc2)OCCCC[C@@H](C)O3)cc1,-6.4,·,-1.1,·

# Assay outcomes from PubChem BioAssay.
